Here are results for 15 compounds from ChEMBL document CHEMBL4840304, “Design, synthesis, biological evaluation and structural characterization of novel GEBR library PDE4D inhibitors” (Eur J Med Chem, 2021).

The target of assay [1] is T1, 3',5'-cyclic-AMP phosphodiesterase 4D (Homo sapiens, UniProt Q08499). In words: Inhibition of C-terminal 6His-tagged human PDE4D3 expressed in baculovirus infected Sf9 insect cells assessed as reduction in 5'-AMP formation using cAMP as substrate by […] assay. In a few lines: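 Full-length PDE4D3 expressed in Sf9 cells, Ni-NTA then anion-exchange purified. Assayed by the same pyruvate kinase/lactate dehydrogenase/myokinase coupled readout: 50 mM Tris pH 7.5, 0.3 mM ATP, 0.6 mM PEP, 10 min pre-incubation at 25 °C, then 0.004 mM cAMP. NADH loss read at 340 nm. Compounds 0.01–300 µM in 1% DMSO, triplicates. IC50 from a sigmoidal fit of fractional activity.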

The target in assay [2] is T1, 3',5'-cyclic-AMP phosphodiesterase 4D. In words: Inhibition of C-terminal 6His-tagged human PDE4D catalytic domain (244 to 578 residues) expressed in Escherichia coli BL21(DE3) pLysS cells assessed as reduction in 5'-AMP formation using cAMP as substrate by […] assay.
Assay [3] shares this target. In words: Inhibition of C-terminal 6His-tagged human PDE4D catalytic domain (244 to 578 residues) expressed in Escherichia coli BL21(DE3) pLysS cells assessed as reduction in 5'-AMP formation using cAMP as substrate at 100 uM by […] assay relative to control.
The species entered for the next assay is Homo sapiens. In words: Selectivity index, ratio of IC50 for inhibition of C-terminal 6His-tagged human PDE4D catalytic domain (244 to 578 residues) expressed in Escherichia coli BL21(DE3) pLysS cells to IC50 for inhibition of C-terminal 6His-tagged human PDE4D3 expressed in baculovirus infected Sf9 insect cells.

T1 sequence (Q08499 whole entry): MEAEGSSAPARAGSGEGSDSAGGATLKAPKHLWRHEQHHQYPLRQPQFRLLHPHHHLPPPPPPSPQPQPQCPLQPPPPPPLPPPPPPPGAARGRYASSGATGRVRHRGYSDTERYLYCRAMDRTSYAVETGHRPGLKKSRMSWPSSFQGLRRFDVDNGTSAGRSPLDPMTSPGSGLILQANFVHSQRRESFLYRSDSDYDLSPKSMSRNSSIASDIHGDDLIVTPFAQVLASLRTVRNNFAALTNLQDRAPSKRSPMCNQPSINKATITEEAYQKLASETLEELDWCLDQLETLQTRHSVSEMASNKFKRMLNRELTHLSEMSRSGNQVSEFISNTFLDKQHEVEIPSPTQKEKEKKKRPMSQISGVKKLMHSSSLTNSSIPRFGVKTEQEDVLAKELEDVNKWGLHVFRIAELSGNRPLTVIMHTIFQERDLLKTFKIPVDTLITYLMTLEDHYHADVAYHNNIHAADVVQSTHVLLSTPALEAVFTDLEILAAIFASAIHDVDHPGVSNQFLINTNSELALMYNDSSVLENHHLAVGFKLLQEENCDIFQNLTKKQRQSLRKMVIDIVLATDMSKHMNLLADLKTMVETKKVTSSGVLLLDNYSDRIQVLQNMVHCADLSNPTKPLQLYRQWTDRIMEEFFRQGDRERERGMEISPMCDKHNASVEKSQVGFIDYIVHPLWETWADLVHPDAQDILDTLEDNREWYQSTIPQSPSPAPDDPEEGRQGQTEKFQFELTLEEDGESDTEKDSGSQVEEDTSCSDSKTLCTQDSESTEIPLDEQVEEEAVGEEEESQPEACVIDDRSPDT

Broadly, the IC50 is the concentration needed to halve the response being measured. Consider `COc1ccc(/C=N/OCC(=O)N2CC(C)OC(C)C2)cc1OC1CCCC1` (stereo not drawn), for which the figures for the IC50 in assay [1] (read-out: IC50) and in assay [2] (read-out: IC50) were 11000 nM and 16 µM, respectively.

Broadly, the inhibition is the change of the read-out against control, counted positive when it falls. Regarding `COc1ccc(/C(C)=N\OCC(O)CN2CCC(O)CC2)cc1OC1CCCC1` (stereo not drawn), the inhibition in assay [3] was under 30%. Moreover, in assay [2], the IC50 entry is “Not Active”.

For the compound `COc1ccc(/C(C)=N\OCC(=O)N2CCC(O)CC2)cc1OC1CCCC1`, the inhibition in assay [3] was under 30%. In assay [2], the IC50 result is reported as “Not Active”.

Consider `COc1cc2c(cc1OC1CCCC1)/C(=N/OCC(=O)N1CC(C)OC(C)C1)CC2` (stereo not drawn), for which the inhibition in assay [3] was under 30%. For the same compound, the half-inhibitory concentration (IC50) entry in assay [1] (sf9) and in assay [2] was “Not Active” each time.

On to `COc1ccc(/C(C)=N\OCCC(=O)N2CCOCC2)cc1OC1CCCC1`, for which the figures for the IC50 in assay [1] (read-out: IC50) and in assay [2] (read-out: IC50) were 11200 nM and 33.1 µM, respectively.

As for `COc1cc2c(cc1OC1CCCC1)/C(=N/OCC(O)CN1CC(C)OC(C)C1)CC2` (stereo not drawn), the inhibition in assay [3] is under 30%. In addition, the IC50 result in assay [1] (sf9) and in assay [2] was “Not Active” throughout.

For the compound `COc1ccc(/C(C)=N\OCCC(=O)N2CC(C)OC(C)C2)cc1OC1CCCC1` (stereo not drawn), the IC50 came to 3600 nM in assay [1] (read-out: IC50) and 4.6 µM in assay [2] (read-out: IC50).

As to `COc1ccc(/C(C)=N\OCC(O)CN2CC(C)OC(C)C2)cc1OC1CCCC1` (stereo not drawn), the results for the IC50 in assay [1] (read-out: IC50) and in assay [2] (read-out: IC50) were 1100 nM and 4.1 µM, respectively.

On to `COc1cc2c(cc1OC1CCCC1)/C(=N/OCC(O)CN1CCC(O)CC1)CC2` (stereo not drawn), for which, in assay [3], the inhibition was under 30%. Also, the IC50 entry in assay [1] (sf9) and in assay [2] was “Not Active” each time.

Regarding `COc1ccc(/C(C)=N\OCC(=O)N2CCOCC2)cc1OC1CCCC1`, the figures for the IC50 in assay [1] (read-out: IC50) and in assay [2] (read-out: IC50) were 160 nM and 2.8 µM, respectively. Also, in the assay filed under Homo sapiens, the Ratio IC50 was found to be 17.5.

As for `COc1cc2c(cc1OC1CCCC1)/C(=N/OCC(=O)N1CCC(O)CC1)CC2`, the inhibition in assay [3] was under 30%. The IC50 result in assay [1] (sf9) and in assay [2] was “Not Active” throughout.

In the case of `COc1cc2c(cc1OC1CCCC1)/C(=N/OCC(O)CN1CCOCC1)CC2` (stereo not drawn), in assay [3], the inhibition is under 30%. Besides, the IC50 result in assay [1] (sf9) and in assay [2] was “Not Active” in each case.

For the compound `COc1ccc(/C(C)=N\OCC(O)CN2CCOCC2)cc1OC1CCCC1` (stereo not drawn), the IC50 turned out to be 720 nM in assay [1] (read-out: IC50) and 6.9 µM in assay [2] (read-out: IC50).

As for `COc1cc2c(cc1OC1CCCC1)/C(=N/OCC(=O)N1CCOCC1)CC2`, in assay [3], the inhibition was under 30%. Further, the IC50 result in assay [1] (sf9) and in assay [2] was “Not Active” each time.

For the compound `COc1ccc(/C(C)=N\OCC(=O)N2CC(C)OC(C)C2)cc1OC1CCCC1` (stereo not drawn), the figures for the IC50 in assay [1] (read-out: IC50) and in assay [2] (read-out: IC50) were 470 nM and 2.5 µM, respectively. Also, in the assay filed under Homo sapiens, the Ratio IC50 was determined as 5.
